Experiments:
[1] = tested on: Hepatitis C virus; assay: Selectivity ratio, EC50 for HCV1b in presence of 40% human serum to EC50 for HCV1b in presence of 5% fetal bovine serum; type: functional, Hepacivirus hominis, genotype 1b
[2] = tested on: Hepatitis C virus; assay: Antiviral activity against HCV1b infected in human 2209-23 cells assessed as inhibition of virus RNA replication by Renilla luciferase reporter gene assay in presence of 5% fetal bovine serum; type: functional, organism-based, Hepacivirus hominis; conditions: genotype 1b
Summary of the method: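 Cell-based HCV subgenomic replicon (genotype 1b) assay run in medium containing 5% fetal bovine serum.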

[3] = target: Genome polyprotein (Hepatitis C virus genotype 1b (isolate Con1) (HCV), UniProt Q9WMX2); assay: Inhibition of […] con1 NS5B polymerase assessed as [3H]UTP incorporation into acid insoluble RNA product
Genome polyprotein, sequence (Q9WMX2 2420-3010 limits assumed): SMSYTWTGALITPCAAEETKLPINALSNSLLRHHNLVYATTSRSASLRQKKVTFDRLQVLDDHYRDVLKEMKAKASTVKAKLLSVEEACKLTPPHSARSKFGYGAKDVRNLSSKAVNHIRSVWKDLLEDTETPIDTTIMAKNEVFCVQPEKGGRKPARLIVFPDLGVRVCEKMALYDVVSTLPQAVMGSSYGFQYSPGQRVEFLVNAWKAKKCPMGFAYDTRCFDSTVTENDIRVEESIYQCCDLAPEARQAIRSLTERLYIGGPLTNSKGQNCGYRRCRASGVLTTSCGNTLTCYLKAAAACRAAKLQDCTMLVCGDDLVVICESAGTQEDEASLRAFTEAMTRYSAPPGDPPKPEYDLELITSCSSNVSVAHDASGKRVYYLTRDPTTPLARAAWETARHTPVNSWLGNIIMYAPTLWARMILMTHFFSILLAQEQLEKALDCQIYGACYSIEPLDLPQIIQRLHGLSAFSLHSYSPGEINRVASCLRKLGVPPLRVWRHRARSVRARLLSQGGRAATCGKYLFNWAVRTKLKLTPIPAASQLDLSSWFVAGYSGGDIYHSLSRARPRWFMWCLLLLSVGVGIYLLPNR

[4] = tested on: Hepatitis C virus; assay: Antiviral activity against HCV1b infected in human 2209-23 cells assessed as inhibition of virus RNA replication by Renilla luciferase reporter gene assay in presence of 40% human serum; type: functional, organism-based, Hepacivirus hominis; conditions: genotype 1b
Summary of the method: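 Serum-shift version of the HCV subgenomic replicon (GT-1b) cell assay, with 40% human serum added to assess the effect of protein binding.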

[5] = Oral bioavailability in rat at 5 mg/kg; type: ADME, organism-based; conditions: in vivo
Summary of the method: (§1)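 Single-dose PK in rats or cynomolgus monkeys; intravenous dose 2 mg/Kg, oral dose 5 mg/Kg; parameters reported as means.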

[6] = Clearance in rat at 2 mg/kg, iv and 5 mg/kg, po; type: ADME, organism-based; conditions: in vivo; summary of the method: as §1
[7] = Half life in rat at 2 mg/kg, iv and 5 mg/kg, po; type: ADME, organism-based; conditions: in vivo; summary of the method: as §1
[8] = tested on: Caco-2; assay: Efflux ratio of permeability from basolateral to apical over apical to basolateral side in human Caco-2 cells after 21 days; conditions: caco-2, 504 h
[9] = AUC in rat at 2 mg/kg, iv and 5 mg/kg, po; type: ADME, organism-based; conditions: plasma; summary of the method: as §1
[10] = tested on: Hepatitis C virus; assay: Ratio of EC50 for HCV GT-1a replicon over EC50 for HCV GT-1b replicon
[11] = Metabolic stability in rat liver microsomes; type: ADME, Microsome; conditions: read-out: Stability
[12] = tested on: Hepatitis C virus; assay: Antiviral activity against HCV1b infected in human 2209-23 cells assessed as inhibition of virus RNA replication by Renilla luciferase reporter gene assay; type: functional, organism-based, Hepacivirus hominis; conditions: genotype 1b
[13] = AUC in cynomolgus monkey at 2 mg/kg, iv and 5 mg/kg, po; type: ADME, organism-based, Macaca fascicularis; conditions: plasma; summary of the method: as §1
[14] = Oral bioavailability in cynomolgus monkey at 5 mg/kg; type: ADME, organism-based, Macaca fascicularis; conditions: in vivo; summary of the method: as §1
[15] = Half life in cynomolgus monkey at 2 mg/kg, iv and 5 mg/kg, po; type: ADME, organism-based, Macaca fascicularis; conditions: in vivo; summary of the method: as §1
[16] = Metabolic stability in cynomolgus monkey liver microsomes; type: ADME, Macaca fascicularis, Microsome; conditions: read-out: Stability
[17] = Clearance in cynomolgus monkey at 2 mg/kg, iv and 5 mg/kg, po; type: ADME, organism-based, Macaca fascicularis; conditions: in vivo; summary of the method: as §1

| Compound | EC50 [2] | IC50 [3] | EC50 [4] | Ratio IC50 [1] | Ratio EC50 [10] | also measured |
| --- | --- | --- | --- | --- | --- | --- |
| CC(C)(C)[C@H]1C(O)=C(C2=NS(=O)(=O)c3c(OCS(N)(=O)=O)cccc32)C(=O)N1Cc1ccc(F)cc1 | 228 nM | 6 nM | 2900 nM | 12.7 | – | – |
| CC(C)(C)[C@H]1C(O)=C(C2=NS(=O)(=O)c3c(OCS(C)(=O)=O)cccc32)C(=O)N1Cc1ccc(F)cc1 | 235 nM | 9 nM | 4660 nM | 19.8 | – | – |
| CC(C)(C)[C@H]1C(O)=C(C2=NS(=O)(=O)c3c(NS(C)(=O)=O)cccc32)C(=O)N1Cc1ccc(F)cc1 | – | 5 nM | – | – | – | EC50 [12]: 4920 nM |
| CC(C)(C)[C@H]1C(O)=C(C2=NS(=O)(=O)c3c(CN4CCCCS4(=O)=O)cccc32)C(=O)N1Cc1ccc(F)cc1 | 202 nM | 12 nM | 4660 nM | 23.1 | – | – |
| CC(C)(C)[C@H]1C(O)=C(C2=NS(=O)(=O)c3c(CNS(C)(=O)=O)cccc32)C(=O)N1Cc1ccc(F)cc1 | 100 nM | – | 3730 nM | 37.3 | 2 | – |
| CN(Cc1cccc2c1S(=O)(=O)N=C2C1=C(O)[C@H](C(C)(C)C)N(Cc2ccc(F)c(Cl)c2)C1=O)S(C)(=O)=O | 108 nM | 10 nM | 3040 nM | 28.1 | – | – |
| CC(C)(C)[C@H]1C(O)=C(C2=NS(=O)(=O)c3cc(CNS(C)(=O)=O)ccc32)C(=O)N1Cc1ccc(F)cc1 | – | 43 nM | – | – | – | EC50 [12]: 3840 nM |

Further lines, with some results ahead:

| EC50 [2] | IC50 [3] | EC50 [4] | Compound | Ratio IC50 [1] | Ratio EC50 [10] | also measured |
| --- | --- | --- | --- | --- | --- | --- |
| 129 nM | 5 nM | 1070 nM | Cc1cc(CN2C(=O)C(C3=NS(=O)(=O)c4c(CN(C)S(C)(=O)=O)cccc43)=C(O)[C@@H]2C(C)(C)C)ccc1F | 8.27 | 2 | bioavailability [5]: 24%; clearance [6]: 34.4 mL/min/kg; half-life [7]: 3.37 h; Ratio [8]: 4.3; AUC [9]: 582 ng·h/mL; microsomal CLint [11]: 939 µL/min/mg |
| 272 nM | 1 nM | 1270 nM | CN(Cc1cccc2c1S(=O)(=O)N=C2C1=C(O)[C@H](C(C)(C)C)N(Cc2ccc(F)cc2)C1=O)S(N)(=O)=O | 5.9 | – | – |
| 76 nM | 3 nM | 1170 nM | Cc1cc(CN2C(=O)C(C3=NS(=O)(=O)c4c(CNS(N)(=O)=O)cccc43)=C(O)[C@@H]2C(C)(C)C)ccc1F | 15.3 | 2 | bioavailability [5]: 8.2%; clearance [6]: 48 mL/min/kg; half-life [7]: 4.7 h; Ratio [8]: 6.7; AUC [9]: 102 ng·h/mL; microsomal CLint [11]: 239 µL/min/mg |
| 105 nM | 3 nM | 1300 nM | CC(C)(C)[C@H]1C(O)=C(C2=NS(=O)(=O)c3c(CNS(N)(=O)=O)cccc32)C(=O)N1Cc1ccc(F)cc1 | 12.4 | – | – |
| 282 nM | 4 nM | 4800 nM | CC(C)(C)[C@H]1C(O)=C(C2=NS(=O)(=O)c3c(CCS(C)(=O)=O)cccc32)C(=O)N1Cc1ccc(F)cc1 | 17 | – | – |
| 82 nM | 4 nM | 2570 nM | Cc1cc(CN2C(=O)C(C3=NS(=O)(=O)c4c(CNS(C)(=O)=O)cccc43)=C(O)[C@@H]2C(C)(C)C)ccc1F | 31.3 | 2 | bioavailability [5]: 17%; AUC [13]: 1230 ng·h/mL; clearance [6]: 8.4 mL/min/kg; bioavailability [14]: 11%; half-life [7]: 4.18 h; half-life [15]: 1.75 h; Ratio [8]: 31; AUC [9]: 2750 ng·h/mL; microsomal CLint [16]: 23 µL/min/mg; microsomal CLint [11]: 431 µL/min/mg; clearance [17]: 10 mL/min/kg |

Reference: ChEMBL document CHEMBL1155198, “Non-nucleoside inhibitors of HCV polymerase NS5B. Part 4: structure-based design, synthesis, and biological evaluation of benzo[d]isothiazole-1,1-dioxides” (Bioorg Med Chem Lett, 2009)
